ARNT-TACC3 inh: disruptors of ARNT/TACC3 protein interaction, primary screen, biochemical, AlphaScreen, single concentration; inhibition, % at 9.99 µM; AlphaScreen His-ARNT PAS-B/GST-TACC3 binding, luminescence; TACC3 fragment carries E629A point mutation; AID 623870, 2012; 390,000 tested, 0.66% active;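 active means mean inhibition of replicates at least 50% and at least half of replicates each reaching 50%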;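 further: 0% = complete ARNT plus TACC3 wells and 100% = ARNT alone without TACC3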
RTF Ca sens inh: cardiac RTF calcium sensitivity inhibitors, primary screen, biochemical, IANBD-TnC fluorescence, EC70 calcium | Troponin I, cardiac muscle (Homo sapiens) + Troponin T, cardiac muscle (Homo sapiens) + … | IANBD-labeled cardiac RTF, Ca2+ fluorescence | inhibition, % at 7.15 µM | 340,000 tested, 0.12% active | AID 493244, 2011;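 active means inhibition above the mean inhibition of all tested compounds plus 3 SD, cut at about 17% in these data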;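 further: assay run at fixed EC70 calcium of 1.6 mM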
UCH37 inh: inhibitors of human UCH37 deubiquitinase, primary screen, biochemical, Ub-AMC cleavage, fluorescence; Ubiquitin carboxyl-terminal hydrolase isozyme L5 (Homo sapiens), Q9Y5K5; inhibition, % (no concentration beside the values); purified proteasome/UCH37; AID 588478, 2011; 330,000 tested, 0.33% active;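 active means mean inhibition over replicate wells above about 20%, limit read from the data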;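 further: 0% = compound-free wells with enzyme and 100% = wells lacking proteasome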
Target sequence (Q9Y5K5 whole entry, looked up): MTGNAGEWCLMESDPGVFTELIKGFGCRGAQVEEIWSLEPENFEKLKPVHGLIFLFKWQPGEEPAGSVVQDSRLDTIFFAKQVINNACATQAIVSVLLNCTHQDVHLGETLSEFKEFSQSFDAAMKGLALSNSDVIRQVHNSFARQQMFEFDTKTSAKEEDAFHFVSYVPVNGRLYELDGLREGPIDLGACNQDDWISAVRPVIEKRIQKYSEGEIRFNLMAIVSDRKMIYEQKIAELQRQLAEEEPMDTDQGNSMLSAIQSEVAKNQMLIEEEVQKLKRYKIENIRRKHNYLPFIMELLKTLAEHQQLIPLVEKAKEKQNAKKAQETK
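system = Proteasome-associated human UCH37 deubiquitinase | amount = 0.15 nM proteasome as dispensed | medium = pH 7.4 Tris-HCl (50 mM) with ovalbumin, ATP-MgCl2, DTT | incubation = 30 min preincubation with enzyme, 25 min cleavage at room temperature | detection = AMC fluorescence 355/460 nm | read-out basis = percent inhibition | controls = no-proteasome and no-compound wells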
SUMO Mot1 rescue: yeast Mot1-301 growth rescue at high temperature, primary screen, SUMOylation pathway inhibitor project, S. cerevisiae, ATP luminescence, 38.5C | S. cerevisiae Mot1-301 growth rescue; percent above DMSO median, 100 means doubled | growth rescue, % at 18.8 µM | 320,000 tested, 1% active | AID 2716, 2010;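 active means every valid replicate shows activation above 250% relative to neutral control wells; inactive means the rest, any valid replicate at or below 250%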;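 further: OY570 slx delta 5 strain wells were the positive control but not used for scaling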
Efflux pump mplx: inhibitors of Candida efflux pumps in yeast, primary screen, S. cerevisiae, Nile Red, multiplex; inhibition, % at 10 µM; AID 485275, 2010; 330,000 tested, 0.44% active; S. cerevisiae Candida pump triplex;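 active means plate passing quality check with inhibition over a set limit, or well fluorescence over plate mean plus 4 SD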;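 further: Nile Red retained in pooled yeast measured as flow cytometry median fluorescence; 0% = buffer negative control and 100% = Enniatin B positive control; higher means more Nile Red kept so more efflux inhibition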
RTF Ca sens act: cardiac RTF calcium sensitivity activators, primary screen, biochemical, IANBD-TnC fluorescence, EC20 calcium. IANBD-labeled TnC RTF fluorescence at EC20 calcium; 0% EC20 calcium, 100% full calcium. 340,000 tested, 0.24% active. activation, % at 7.2 µM. Troponin I, cardiac muscle (Homo sapiens) + Troponin T, cardiac muscle (Homo sapiens) + …;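 active means activation above the mean over all tested compounds plus 3 SD, cut at about 30% in these data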;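 further: rise in fluorescence read as greater calcium sensitivity of cardiac thin filaments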
Active calls of the source: *; . = not tested or not shown. In the library only some 2.1% were active in any assay of this set; here they are far more common.

SMILES | ARNT-TACC3 inh | RTF Ca sens inh | UCH37 inh | SUMO Mot1 rescue | Efflux pump mplx | RTF Ca sens act
COc1ccccc1N1C(C)=CC(=C(C#N)c2nc3ccccc3s2)C=C1C | -9 | -44 | 1 | 12 | 0 | 53*
CC(C)(C)C(=O)ON=C1C(=O)N(c2ccccc2)c2ccccc21 | . | . | 1 | . | . | .
COc1ccc(-c2nnc(NC(=O)C3=COCCO3)o2)cc1 | 46* | 2 | 4 | 13 | 0 | -2
CC12CCC(CC1=NOC(=O)c1cccc([N+](=O)[O-])c1)C2(C)C (stereo not drawn) | . | . | 0 | . | . | .
CCOc1cc(C=NNC(=O)CN2CCCCC2)ccc1OCc1ccccc1 | . | . | 4 | . | . | .
N#C/C(=C\c1ccc(C#N)cc1)C(=O)c1ccccc1 | -9 | 3 | . | 43 | 0 | 1
O=C(O)CC1SC(=NN=Cc2ccccc2)N(c2ccc(O)cc2)C1=O (stereo not drawn) | . | . | 4 | . | . | .
Cc1ccccc1C(=O)N1CCC(C(=O)N(CC(C)C)c2c(N)n(Cc3ccccc3)c(=O)[nH]c2=O)CC1 | -3 | 3 | 2 | 336* | 0 | -8
Cc1cc(NS(=O)(=O)c2ccc(Nc3nc(-c4sc(N)nc4C)cs3)cc2)no1 | 62* | -1 | . | 8 | 0 | -23
CCOc1ccc(NC(=O)CSc2nnnn2-c2ccc(C(N)=O)cc2)cc1 | -50 | -10 | -1 | 264* | 0 | 0
O=C1/C(=C/c2cccc(F)c2)Oc2cc(O)ccc21 | -3 | -43 | -58 | 8 | 0 | 49*
COC/C=C/C1=CC2=CC(=O)C(C)(OC(=O)c3cnc4ccccc4n3)C(=O)C2=CN1CCCOC(C)C (stereo not drawn) | 11* | -3 | 2 | -12 | 0 | -3
CC(C)(C)S(=O)(=O)c1cnc(-c2cnccn2)nc1N | 6 | . | 0 | 2 | 0 | .
O=C(NN=Cc1ccccc1F)NC1CCCCC1 | . | . | 3 | . | . | .
Cc1ccc(S(=O)(=O)Oc2ccccc2C=NNC(=O)c2c(Cl)cnn2C)cc1 | . | . | 6 | . | . | .
CCOc1ccc(C=NNc2cc(C)nc(N3CCOCC3)n2)cc1 | . | . | 6 | . | . | .
Brc1ccc(-c2cn3c(n2)CCc2ccc4cccnc4c2-3)cc1 | 47* | -14 | -65 | . | 0 | -4
O=C(CCNc1n[nH]c(=O)[nH]c1=O)NN=Cc1ccc(C(F)(F)F)cc1 | . | . | 3 | . | . | .
COc1ccccc1C(=O)NCC(=O)NN=Cc1ccncc1 | . | . | 30* | . | . | .
COc1ccc(NC(=O)c2ccccc2-c2ccccc2)cc1 | -5 | -5 | 2 | 2 | 0 | 5
COCCCNCCCOc1ccc(Cl)cc1Br | . | -4 | 6 | -3 | 0 | 2
O=[N+]([O-])c1cc2c(cc1/C=N/n1c(-c3ccccn3)n[nH]c1=S)OCO2 | 71* | -10 | . | -6 | 0 | -4
Nc1ccccc1-n1cccc1 | -11 | . | -22 | 315* | 0 | .
NNc1ccc(S(=O)(=O)N2CCCCC2)cn1 | 54* | -4 | 3 | -9 | 0 | -1
CC(=O)N(CC(=O)O)c1ccccc1 | -5 | -24 | 1 | -13 | 0 | 3
O=C1S/C(=C\c2ccc(N3CCOCC3)o2)C(=O)N1Cc1ccc(F)cc1 | -3 | -40 | 5 | 13 | 0 | 50*

Compound activity: PubChem, several laboratories
